Tested on: HEK-293T
Experiment: Multiplex assay against HEK293T
Format: toxicity, cell-based
Conditions: human
How it was run: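 Live cells carried four stains from seeding: Hoechst33342, BioTracker Green Microtubule Cytoskeleton Dye, MitoTracker Red and Annexin V Alexa Fluor 680. They were imaged on a CQ1 microscope at 37°C and 5% CO2 after compound addition. Using CellPathfinder machine-learning gating, cells were split into Hoechst high-intensity objects or normal cells, normal cells into healthy, pyknosed or fragmented nuclei, and pyknosed cells into mitotic or apoptotic; tubulin, mitochondrial-mass and membrane-permeability phenotypes are per cents of healthy-nucleus cells.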

[1] = 12 h, 1 µM, compound concentration 1 uM, replicate 1
[2] = 12 h, 1 µM, compound concentration 1 uM, replicate 2
[3] = 12 h, 10 µM, compound concentration 10 uM, replicate 1
[4] = 12 h, 10 µM, compound concentration 10 uM, replicate 2
[5] = 24 h, 1 µM, compound concentration 1 uM, replicate 1
[6] = 24 h, 1 µM, compound concentration 1 uM, replicate 2
[7] = 24 h, 10 µM, compound concentration 10 uM, replicate 1
[8] = 24 h, 10 µM, compound concentration 10 uM, replicate 2
[9] = 48 h, 1 µM, compound concentration 1 uM, replicate 1
[10] = 48 h, 1 µM, compound concentration 1 uM, replicate 2
[11] = 48 h, 10 µM, compound concentration 10 uM, replicate 1
[12] = 48 h, 10 µM, compound concentration 10 uM, replicate 2

## CC(=O)Nc1cccc2c1c(Sc1ccc(Cl)cc1)c(C)n2CC(=O)O [AZD1981]
[1]
  Population Apoptotic (%): 37%
  Population Fragmented Nuclei (%): 6%
  Population Healthy Nuclei (%): 81%
  Population Hoechst High Intensity Objects (%): 6%
  Population Membrane Permeable-Phenotype (%): 0%
  Population Mitochondria Different-Phenotype (%): 46%
  Population Mitotic Cells (%): 62%
  Population Normal (%): 93%
  Population Pyknosed Nuclei (%): 11%
  Population Tubulin-Different-Phenotype (%): 28%
  Total Cell Count: 405
[2]
  Population Apoptotic (%): 60%
  Population Fragmented Nuclei (%): 5%
  Population Healthy Nuclei (%): 80%
  Population Hoechst High Intensity Objects (%): 8%
  Population Mitochondria Different-Phenotype (%): 57%
  Population Mitotic Cells (%): 40%
  Population Normal (%): 91%
  Population Pyknosed Nuclei (%): 13%
  Population Tubulin-Different-Phenotype (%): 18%
  Total Cell Count: 314
[3]
  Population Apoptotic (%): 38%
  Population Fragmented Nuclei (%): 8%
  Population Healthy Nuclei (%): 78%
  Population Hoechst High Intensity Objects (%): 7%
  Population Membrane Permeable-Phenotype (%): 0%
  Population Mitochondria Different-Phenotype (%): 44%
  Population Mitotic Cells (%): 61%
  Population Normal (%): 92%
  Population Pyknosed Nuclei (%): 12%
  Population Tubulin-Different-Phenotype (%): 29%
  Total Cell Count: 403
[4]
  Population Apoptotic (%): 60%
  Population Fragmented Nuclei (%): 6%
  Population Healthy Nuclei (%): 77%
  Population Hoechst High Intensity Objects (%): 15%
  Population Mitochondria Different-Phenotype (%): 60%
  Population Mitotic Cells (%): 39%
  Population Normal (%): 84%
  Population Pyknosed Nuclei (%): 15%
  Population Tubulin-Different-Phenotype (%): 26%
  Total Cell Count: 318
[5]
  Population Apoptotic (%): 20%
  Population Fragmented Nuclei (%): 9%
  Population Healthy Nuclei (%): 80%
  Population Hoechst High Intensity Objects (%): 2%
  Population Membrane Permeable-Phenotype (%): 0%
  Population Mitochondria Different-Phenotype (%): 33%
  Population Mitotic Cells (%): 79%
  Population Normal (%): 97%
  Population Pyknosed Nuclei (%): 9%
  Population Tubulin-Different-Phenotype (%): 23%
  Total Cell Count: 568
[6]
  Population Apoptotic (%): 54%
  Population Fragmented Nuclei (%): 7%
  Population Hoechst High Intensity Objects (%): 9%
  Population Mitochondria Different-Phenotype (%): 42%
  Population Mitotic Cells (%): 45%
  Population Normal (%): 90%
  Population Pyknosed Nuclei (%): 11%
  Population Tubulin-Different-Phenotype (%): 16%
  Total Cell Count: 398
[7]
  Population Apoptotic (%): 40%
  Population Fragmented Nuclei (%): 7%
  Population Healthy Nuclei (%): 79%
  Population Hoechst High Intensity Objects (%): 4%
  Population Membrane Permeable-Phenotype (%): 0%
  Population Mitochondria Different-Phenotype (%): 28%
  Population Mitotic Cells (%): 59%
  Population Normal (%): 95%
  Population Pyknosed Nuclei (%): 13%
  Population Tubulin-Different-Phenotype (%): 25%
  Total Cell Count: 526
[8]
  Population Apoptotic (%): 59%
  Population Fragmented Nuclei (%): 8%
  Population Healthy Nuclei (%): 81%
  Population Hoechst High Intensity Objects (%): 12%
  Population Mitochondria Different-Phenotype (%): 45%
  Population Mitotic Cells (%): 40%
  Population Normal (%): 87%
  Population Pyknosed Nuclei (%): 9%
  Population Tubulin-Different-Phenotype (%): 19%
  Total Cell Count: 387
[9]
  Population Apoptotic (%): 21%
  Population Fragmented Nuclei (%): 15%
  Population Healthy Nuclei (%): 78%
  Population Hoechst High Intensity Objects (%): 1%
  Population Membrane Permeable-Phenotype (%): 1%
  Population Mitochondria Different-Phenotype (%): 18%
  Population Mitotic Cells (%): 78%
  Population Normal (%): 98%
  Population Pyknosed Nuclei (%): 6%
  Population Tubulin-Different-Phenotype (%): 10%
  Total Cell Count: 908
[10]
  Population Apoptotic (%): 38%
  Population Fragmented Nuclei (%): 13%
  Population Healthy Nuclei (%): 79%
  Population Hoechst High Intensity Objects (%): 3%
  Population Mitochondria Different-Phenotype (%): 20%
  Population Mitotic Cells (%): 61%
  Population Normal (%): 96%
  Population Tubulin-Different-Phenotype (%): 12%
  Total Cell Count: 570
[11]
  Population Apoptotic (%): 37%
  Population Fragmented Nuclei (%): 14%
  Population Healthy Nuclei (%): 78%
  Population Hoechst High Intensity Objects (%): 2%
  Population Membrane Permeable-Phenotype (%): 0%
  Population Mitochondria Different-Phenotype (%): 18%
  Population Mitotic Cells (%): 62%
  Population Normal (%): 97%
  Population Pyknosed Nuclei (%): 7%
  Population Tubulin-Different-Phenotype (%): 11%
  Total Cell Count: 751
[12]
  Population Apoptotic (%): 33%
  Population Fragmented Nuclei (%): 16%
  Population Hoechst High Intensity Objects (%): 4%
  Population Mitochondria Different-Phenotype (%): 26%
  Population Mitotic Cells (%): 66%
  Population Normal (%): 95%
  Population Pyknosed Nuclei (%): 5%
  Total Cell Count: 556
